From ChEMBL document CHEMBL3860039, “Structure-Activity Relationship and Signaling of New Chimeric CXCR4 Agonists” (J Med Chem, 2016)

Columns and labels:
Assay type in all cases: cell-based
[1] = target: T1, C-X-C chemokine receptor type 4 (Homo sapiens, UniProt P61073); assay: Agonist activity at CXCR4 in human REH cells assessed as optimal concentration causing maximum induction of chemotaxis incubated for 3 hrs by transwell migration assay
Outline: (§1)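 REH acute lymphoblastic B-cell leukaemia cells washed in RPMI; 100 000 cells in RPMI + 0.2% BSA seeded on top of 5 μm pore polycarbonate transwell, peptide dilutions in same medium in bottom chamber; 3 h, 37 °C, 5% CO2. Migrated cells in lower chamber counted by automated counter, expressed as % of seeded cells; peak = concentration giving maximal migration. Three experiments in triplicate.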

[2] = target: T1, C-X-C chemokine receptor type 4; assay: Displacement of [125I]-CXCL12 from HA-tagged human recombinant CXCR4 expressed in HEK293 cells incubated for 1 hr by gamma-radiation counting analysis
[3] = target: T1, C-X-C chemokine receptor type 4; assay: Agonist activity at CXCR4 in human REH cells assessed as induction of chemotaxis incubated for 3 hrs by transwell migration assay; outline: as §1
[4] = target: T1, C-X-C chemokine receptor type 4; assay: Agonist activity at HA-tagged human CXCR4 receptor expressed in HEK293 cells co-transfected with Galphai1-91-RlucII, Gbeta1, and GFP10-G-gamma1 incubated for 7 mins by Galpha1 protein activation-based BRET assay
Outline: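 HEK293 cells (3 × 10^6 per 100 mm dish) co-transfected via polyethylenimine with HA-hCXCR4 plus Gαi1-91-RlucII, Gβ1, GFP10-Gγ1; replated at 24 h, 100 000 cells/well. At 48 h, washed in HBSS/0.1% BSA, exposed to ligand 10−12 to 10−5 M for 7 min, then coelenterazine-400A 5 μM final; BRET2 515/400 nm ratio. EC50 (Gαi dissociation) and Emax from three experiments in triplicate.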

T1 sequence (P61073 whole entry): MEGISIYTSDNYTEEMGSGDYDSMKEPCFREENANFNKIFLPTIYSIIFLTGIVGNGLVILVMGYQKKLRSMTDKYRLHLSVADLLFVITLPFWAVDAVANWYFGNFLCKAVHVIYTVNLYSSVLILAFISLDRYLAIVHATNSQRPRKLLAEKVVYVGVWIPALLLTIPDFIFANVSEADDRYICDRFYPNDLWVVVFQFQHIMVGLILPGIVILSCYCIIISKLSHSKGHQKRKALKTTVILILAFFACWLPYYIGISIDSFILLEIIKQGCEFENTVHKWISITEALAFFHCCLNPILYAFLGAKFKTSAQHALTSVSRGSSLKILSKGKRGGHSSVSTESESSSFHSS

SMILES	Activity [1]	IC50 [2]	%max [3]	EC50 [4]	Emax [4]
CC(C)C[C@H](NC(=O)[C@H](CO)NC(=O)[C@@H](NC(=O)[C@@H]1CCCN1C(=O)[C@@H](N)CCCCN)C(C)C)C(=O)N[C@@H](CO)C(=O)N[C@@H](Cc1ccccc1)C(=O)N[C@@H](CCCNC(=N)N)C(=O)N[C@@H](CO)C(=O)N[C@@H](C)C(=O)NCCCC[C@H](NC(=O)[C@@H]1CSSC[C@H](NC(=O)[C@H](Cc2ccc3ccccc3c2)NC(=O)[C@H](CCCNC(=N)N)NC(=O)[C@@H](N)CCCNC(=N)N)C(=O)N[C@@H](Cc2ccc(O)cc2)C(=O)N[C@@H](CCCNC(=N)N)C(=O)N[C@@H](CCCCN)C(=O)N[C@H](CCCCN)C(=O)N2CCC[C@H]2C(=O)N[C@@H](Cc2ccc(O)cc2)C(=O)N[C@@H](CCCNC(=N)N)C(=O)N[C@@H](CCCNC(=N)N)C(=O)N1)C(=O)O	10 nM	69 nM	16%	65 nM	41%
CC(C)C[C@H](NC(=O)[C@H](CO)NC(=O)[C@@H](NC(=O)[C@@H]1CCCN1C(=O)[C@@H](N)CCCCN)C(C)(C)C)C(=O)N[C@@H](CO)C(=O)N[C@@H](Cc1ccc(O)cc1)C(=O)N[C@@H](CCCNC(=N)N)C(=O)N[C@@H](CO)C(=O)N[C@@H](C)C(=O)NCCCC[C@H](NC(=O)[C@@H]1CSSC[C@H](NC(=O)[C@H](Cc2ccc3ccccc3c2)NC(=O)[C@H](CCCNC(=N)N)NC(=O)[C@@H](N)CCCNC(=N)N)C(=O)N[C@@H](Cc2ccc(O)cc2)C(=O)N[C@@H](CCCNC(=N)N)C(=O)N[C@@H](CCCCN)C(=O)N[C@H](CCCCN)C(=O)N2CCC[C@H]2C(=O)N[C@@H](Cc2ccc(O)cc2)C(=O)N[C@@H](CCCNC(=N)N)C(=O)N[C@@H](CCCNC(=N)N)C(=O)N1)C(=O)O	100 nM	84 nM	21%	15 nM	36%
CC(C)C[C@H](NC(=O)[C@H](CO)NC(=O)[C@@H](NC(=O)[C@@H]1CCCN1C(=O)[C@@H](N)CCCCN)C(C)C)C(=O)N[C@@H](CO)C(=O)N[C@@H](Cc1ccc(F)cc1)C(=O)N[C@@H](CCCNC(=N)N)C(=O)N[C@@H](CO)C(=O)N[C@@H](C)C(=O)NCCCC[C@H](NC(=O)[C@@H]1CSSC[C@H](NC(=O)[C@H](Cc2ccc3ccccc3c2)NC(=O)[C@H](CCCNC(=N)N)NC(=O)[C@@H](N)CCCNC(=N)N)C(=O)N[C@@H](Cc2ccc(O)cc2)C(=O)N[C@@H](CCCNC(=N)N)C(=O)N[C@@H](CCCCN)C(=O)N[C@H](CCCCN)C(=O)N2CCC[C@H]2C(=O)N[C@@H](Cc2ccc(O)cc2)C(=O)N[C@@H](CCCNC(=N)N)C(=O)N[C@@H](CCCNC(=N)N)C(=O)N1)C(=O)O	10 nM	78 nM	43%	83 nM	60%
CC(C)C[C@H](NC(=O)[C@H](C)NC(=O)[C@@H](NC(=O)[C@@H]1CCCN1C(=O)[C@@H](N)CCCCN)C(C)C)C(=O)N[C@@H](CO)C(=O)N[C@@H](Cc1ccc(O)cc1)C(=O)N[C@@H](CCCNC(=N)N)C(=O)N[C@@H](CO)C(=O)N[C@@H](C)C(=O)NCCCC[C@H](NC(=O)[C@@H]1CSSC[C@H](NC(=O)[C@H](Cc2ccc3ccccc3c2)NC(=O)[C@H](CCCNC(=N)N)NC(=O)[C@@H](N)CCCNC(=N)N)C(=O)N[C@@H](Cc2ccc(O)cc2)C(=O)N[C@@H](CCCNC(=N)N)C(=O)N[C@@H](CCCCN)C(=O)N[C@H](CCCCN)C(=O)N2CCC[C@H]2C(=O)N[C@@H](Cc2ccc(O)cc2)C(=O)N[C@@H](CCCNC(=N)N)C(=O)N[C@@H](CCCNC(=N)N)C(=O)N1)C(=O)O	10 nM	25 nM	50%	56 nM	81%

The remaining compounds from weak to strong by IC50 [2], led by results:

Activity [1]	IC50 [2]	%max [3]	EC50 [4]	Emax [4]	SMILES
10000 nM	300 nM	16%	40 nM	25%	CC(C)C[C@H](NC(=O)[C@H](CO)NC(=O)[C@@H](NC(=O)[C@@H]1CCCN1C(=O)[C@@H](N)CCCCN)C(C)C)C(=O)N[C@@H](CO)C(=O)N[C@@H](Cc1ccc(O)cc1)C(=O)N[C@@H](C)C(=O)N[C@@H](CO)C(=O)N[C@@H](C)C(=O)NCCCC[C@H](NC(=O)[C@@H]1CSSC[C@H](NC(=O)[C@H](Cc2ccc3ccccc3c2)NC(=O)[C@H](CCCNC(=N)N)NC(=O)[C@@H](N)CCCNC(=N)N)C(=O)N[C@@H](Cc2ccc(O)cc2)C(=O)N[C@@H](CCCNC(=N)N)C(=O)N[C@@H](CCCCN)C(=O)N[C@H](CCCCN)C(=O)N2CCC[C@H]2C(=O)N[C@@H](Cc2ccc(O)cc2)C(=O)N[C@@H](CCCNC(=N)N)C(=O)N[C@@H](CCCNC(=N)N)C(=O)N1)C(=O)O
10 nM	84 nM	45%	58 nM	55%	CC(C)C[C@H](NC(=O)[C@H](CO)NC(=O)[C@@H](NC(=O)[C@@H]1CCCN1C(=O)[C@@H](N)CCCCN)C(C)C)C(=O)N[C@@H](CO)C(=O)N[C@@H](Cc1ccc(O)cc1)C(=O)N[C@@H](CCCNC(=N)N)C(=O)N[C@@H](CO)C(=O)N[C@@H](C)C(=O)NCCCC[C@H](NC(=O)[C@@H]1CSSC[C@H](NC(=O)[C@H](Cc2ccc3ccccc3c2)NC(=O)[C@H](CCCNC(=N)N)NC(=O)[C@@H](N)CCCNC(=N)N)C(=O)N[C@@H](Cc2ccc(O)cc2)C(=O)N[C@@H](CCCNC(=N)N)C(=O)N[C@@H](CCCCN)C(=O)N[C@H](CCCCN)C(=O)N2CCC[C@H]2C(=O)N[C@@H](Cc2ccc(O)cc2)C(=O)N[C@@H](CCCNC(=N)N)C(=O)N[C@@H](CCCNC(=N)N)C(=O)N1)C(=O)O
100 nM	73 nM	51%	94 nM	59%	CC(C)C[C@H](NC(=O)[C@H](CO)NC(=O)[C@@H](NC(=O)[C@@H]1CCCN1C(=O)[C@@H](N)CCCCN)C(C)C)C(=O)N[C@@H](CO)C(=O)N[C@@H](Cc1ccc(I)cc1)C(=O)N[C@@H](CCCNC(=N)N)C(=O)N[C@@H](CO)C(=O)N[C@@H](C)C(=O)NCCCC[C@H](NC(=O)[C@@H]1CSSC[C@H](NC(=O)[C@H](Cc2ccc3ccccc3c2)NC(=O)[C@H](CCCNC(=N)N)NC(=O)[C@@H](N)CCCNC(=N)N)C(=O)N[C@@H](Cc2ccc(O)cc2)C(=O)N[C@@H](CCCNC(=N)N)C(=O)N[C@@H](CCCCN)C(=O)N[C@H](CCCCN)C(=O)N2CCC[C@H]2C(=O)N[C@@H](Cc2ccc(O)cc2)C(=O)N[C@@H](CCCNC(=N)N)C(=O)N[C@@H](CCCNC(=N)N)C(=O)N1)C(=O)O
10 nM	64 nM	47%	152 nM	43%	CC(C)C[C@H](NC(=O)[C@H](CO)NC(=O)[C@H](Cc1ccc2ccccc2c1)NC(=O)[C@@H]1CCCN1C(=O)[C@@H](N)CCCCN)C(=O)N[C@@H](CO)C(=O)N[C@@H](Cc1ccc(O)cc1)C(=O)N[C@@H](CCCNC(=N)N)C(=O)N[C@@H](CO)C(=O)N[C@@H](C)C(=O)NCCCC[C@H](NC(=O)[C@@H]1CSSC[C@H](NC(=O)[C@H](Cc2ccc3ccccc3c2)NC(=O)[C@H](CCCNC(=N)N)NC(=O)[C@@H](N)CCCNC(=N)N)C(=O)N[C@@H](Cc2ccc(O)cc2)C(=O)N[C@@H](CCCNC(=N)N)C(=O)N[C@@H](CCCCN)C(=O)N[C@H](CCCCN)C(=O)N2CCC[C@H]2C(=O)N[C@@H](Cc2ccc(O)cc2)C(=O)N[C@@H](CCCNC(=N)N)C(=O)N[C@@H](CCCNC(=N)N)C(=O)N1)C(=O)O
10 nM	48 nM	75%	81 nM	68%	CC(C)C[C@H](NC(=O)[C@H](CO)NC(=O)[C@H](Cc1ccc2cc3ccccc3cc2c1)NC(=O)[C@@H]1CCCN1C(=O)[C@@H](N)CCCCN)C(=O)N[C@@H](CO)C(=O)N[C@@H](Cc1ccc(O)cc1)C(=O)N[C@@H](CCCNC(=N)N)C(=O)N[C@@H](CO)C(=O)N[C@@H](C)C(=O)NCCCC[C@H](NC(=O)[C@@H]1CSSC[C@H](NC(=O)[C@H](Cc2ccc3ccccc3c2)NC(=O)[C@H](CCCNC(=N)N)NC(=O)[C@@H](N)CCCNC(=N)N)C(=O)N[C@@H](Cc2ccc(O)cc2)C(=O)N[C@@H](CCCNC(=N)N)C(=O)N[C@@H](CCCCN)C(=O)N[C@H](CCCCN)C(=O)N2CCC[C@H]2C(=O)N[C@@H](Cc2ccc(O)cc2)C(=O)N[C@@H](CCCNC(=N)N)C(=O)N[C@@H](CCCNC(=N)N)C(=O)N1)C(=O)O
10 nM	34 nM	69%	76 nM	90%	CC(C)C[C@H](NC(=O)[C@H](CO)NC(=O)[C@@H](NC(=O)[C@@H]1CCCN1C(=O)[C@@H](N)CCCCN)C(C)C)C(=O)N[C@@H](CO)C(=O)N[C@@H](Cc1ccc(C(=O)c2ccccc2)cc1)C(=O)N[C@@H](CCCNC(=N)N)C(=O)N[C@@H](CO)C(=O)N[C@@H](C)C(=O)NCCCC[C@H](NC(=O)[C@@H]1CSSC[C@H](NC(=O)[C@H](Cc2ccc3ccccc3c2)NC(=O)[C@H](CCCNC(=N)N)NC(=O)[C@@H](N)CCCNC(=N)N)C(=O)N[C@@H](Cc2ccc(O)cc2)C(=O)N[C@@H](CCCNC(=N)N)C(=O)N[C@@H](CCCCN)C(=O)N[C@H](CCCCN)C(=O)N2CCC[C@H]2C(=O)N[C@@H](Cc2ccc(O)cc2)C(=O)N[C@@H](CCCNC(=N)N)C(=O)N[C@@H](CCCNC(=N)N)C(=O)N1)C(=O)O
